Measured values taken from ChEMBL document CHEMBL5030505, “Assessment of NR4A Ligands That Directly Bind and Modulate the Orphan Nuclear Receptor Nurr1” (J Med Chem, 2020).
Calls of active or inactive are those of the source. No cut-off for these calls is given here.

Columns and labels:
Type in all cases: cell-based
[1] = biological target: Nuclear receptor subfamily 4 group A member 2 (Homo sapiens) (UniProt P43354); experiment: Modulation of full length human Nurr1 expressed in HEK293T cells co-transfected with luciferase reporter plasmid harboring NBRE response element assessed as decrease in luciferase activity at 1.55 to 15 uM incubated for 18 hrs by luciferase reporter gene assay; details: filed as modulator, dose 1.55-15 µM
How it was run: (§1)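 Cells transfected (Lipofectamine 2000, 18 h) with full-length Nurr1 expression plasmid (2 μg) and 3xNBRE- or 3xNurRE-luciferase reporter (6 μg), no internal control normalisation; replated 10,000 cells/well, 4 h; ligand or vehicle in quadruplicate for 18 h; Britelite Plus luminescence as fold change over vehicle. Mean ± s.e.m. (n=4); one-way ANOVA versus vehicle.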

[2] = biological target: Nuclear receptor subfamily 4 group A member 2 (Homo sapiens) (UniProt P43354); experiment: Modulation of full length human Nurr1 expressed in PC-12 cells co-transfected with luciferase reporter plasmid harboring NBRE response element assessed as decrease in luciferase activity at 1.55 to 15 uM incubated for 18 hrs by luciferase reporter gene assay; details: filed as modulator, dose 1.55-15 µM; how it was run: as §1
[3] = system: HEK293T; experiment: Modulation of Gal4-fused VP16 expressed in HEK293T cells co-transfected with UAS repoter gene assessed as decrease in luciferase activity at 1.55 to 15 uM incubated for 18 hrs by luciferase reporter gene assay; details: Human alphaherpesvirus 2, filed as modulator, dose 1.55-15 µM
How it was run: (§2)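 Constitutive control: cells transfected (Lipofectamine 2000) with Gal4-VP16 expression plasmid (2 μg) plus 5xUAS-luciferase reporter (2 μg), 18 h; replated 10,000 cells/well, 4 h; ligand or vehicle in quadruplicate for 18 h; luciferase read by Britelite Plus; signal as fold change over vehicle-treated cells. Mean ± s.e.m. (n=4); one-way ANOVA versus vehicle.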

[4] = system: PC-12; experiment: Cytotoxicity in rat PC-12 cells assessed as reduction in cell viability at 1.55 to 15 uM incubated for 18 hrs by Cell Titer-Glo assay; details: pc-12, 18 h, dose 1.55-15 µM
How it was run: (§3)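 Cells seeded 1.5 million per 10-cm dish; next day replated at 10,000 cells/well in 384-well format, 4 h, then ligand or vehicle (water, ethanol or DMSO by ligand) added in quadruplicate for 18 h; viability read by CellTiter-Glo luminescence. Mean ± s.e.m. (n=4), generally 2 independent experiments; one-way ANOVA versus vehicle.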

[5] = biological target: Nuclear receptor subfamily 4 group A member 2 (Homo sapiens) (UniProt P43354); experiment: Modulation of full length human Nurr1 expressed in […] cells co-transfected with luciferase reporter plasmid harboring NBRE response element assessed as decrease in luciferase activity at 1.55 to 15 uM incubated for 18 hrs by luciferase reporter gene assay; details: SKNBE2, filed as modulator, dose 1.55-15 µM; how it was run: as §1
[6] = system: SKNBE2; experiment: Modulation of Gal4-fused VP16 expressed in SKNBE(2) cells co-transfected with UAS repoter gene assessed as decrease in luciferase activity at 1.55 to 15 uM incubated for 18 hrs by luciferase reporter gene assay; details: Human alphaherpesvirus 2, filed as modulator, dose 1.55-15 µM; how it was run: as §2
[7] = biological target: Nuclear receptor subfamily 4 group A member 2 (Homo sapiens) (UniProt P43354); experiment: Modulation of full length human Nurr1 expressed in HEK293T cells co-transfected with luciferase reporter plasmid harboring NurRE response element assessed as decrease in luciferase activity at 1.55 to 15 uM incubated for 18 hrs by luciferase reporter gene assay; details: filed as modulator, dose 1.55-15 µM; how it was run: as §1
[8] = biological target: Nuclear receptor subfamily 4 group A member 2 (Homo sapiens) (UniProt P43354); experiment: Modulation of full length human Nurr1 expressed in […] cells co-transfected with luciferase reporter plasmid harboring NurRE response element assessed as decrease in luciferase activity at 1.55 to 15 uM incubated for 18 hrs by luciferase reporter gene assay; details: SKNBE2, filed as modulator, dose 1.55-15 µM; how it was run: as §1
[9] = system: PC-12; experiment: Modulation of Gal4-fused VP16 expressed in PC12 cells co-transfected with UAS repoter gene assessed as decrease in luciferase activity at 1.55 to 15 uM incubated for 18 hrs by luciferase reporter gene assay; details: Human alphaherpesvirus 2, filed as modulator, dose 1.55-15 µM; how it was run: as §2
[10] = system: SK-N-BE(2); experiment: Cytotoxicity in human SKNBE2 cells assessed as reduction in cell viability at 1.55 to 15 uM incubated for 18 hrs by Cell Titer-Glo assay; details: dose 1.55-15 µM; how it was run: as §3
[11] = system: HEK-293T; experiment: Cytotoxicity in human HEK293T cells assessed as reduction in cell viability at 1.55 to 15 uM incubated for 18 hrs by Cell Titer-Glo assay; details: dose 1.55-15 µM; how it was run: as §3

Sequence of Nuclear receptor subfamily 4 group A member 2 (Homo sapiens) (P43354 whole entry, the tested form may be a part): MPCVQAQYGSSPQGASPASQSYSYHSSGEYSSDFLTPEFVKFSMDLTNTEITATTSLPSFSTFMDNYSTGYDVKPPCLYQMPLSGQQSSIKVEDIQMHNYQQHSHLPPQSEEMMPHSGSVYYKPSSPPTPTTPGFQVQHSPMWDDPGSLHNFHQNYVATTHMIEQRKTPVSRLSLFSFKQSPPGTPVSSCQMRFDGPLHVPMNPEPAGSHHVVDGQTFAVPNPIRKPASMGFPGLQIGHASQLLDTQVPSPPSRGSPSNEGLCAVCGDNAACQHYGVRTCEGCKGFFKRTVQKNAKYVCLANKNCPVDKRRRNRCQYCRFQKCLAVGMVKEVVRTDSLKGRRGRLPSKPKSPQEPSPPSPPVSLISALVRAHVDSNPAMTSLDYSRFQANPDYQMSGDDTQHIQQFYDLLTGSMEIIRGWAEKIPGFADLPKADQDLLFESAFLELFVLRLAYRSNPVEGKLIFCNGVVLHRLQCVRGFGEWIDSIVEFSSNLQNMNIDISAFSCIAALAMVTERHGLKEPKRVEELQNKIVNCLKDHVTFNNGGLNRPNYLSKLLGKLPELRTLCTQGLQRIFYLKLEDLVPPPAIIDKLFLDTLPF

Structure (SMILES): CC[C@@]1(O)C(=O)OCc2c1cc1n(c2=O)Cc2cc3ccccc3nc2-1 [CAMPTOTHECIN]
- Activity [1]: Active
- Activity [2]: Active
- Activity [3]: Active
- Activity [4]: Toxic
- Activity [5]: Active
- Activity [6]: Active
- Activity [7]: Active
- Activity [8]: Active
- Activity [9]: Active
- Activity [10]: Toxic
- Activity [11]: Toxic
